Source: ChEMBL document CHEMBL3352168, “Potent, orally available, selective COX-2 inhibitors based on 2-imidazoline core” (Eur J Med Chem, 2014)

Assays:
[1] = biological target: T1, Prostaglandin G/H synthase 1 (Ovis aries) (UniProt P05979); test: Inhibition of ovine COX1 using fluorometric substrate at 100 uM by fluorescent inhibitor screening assay
T1 sequence (whole entry): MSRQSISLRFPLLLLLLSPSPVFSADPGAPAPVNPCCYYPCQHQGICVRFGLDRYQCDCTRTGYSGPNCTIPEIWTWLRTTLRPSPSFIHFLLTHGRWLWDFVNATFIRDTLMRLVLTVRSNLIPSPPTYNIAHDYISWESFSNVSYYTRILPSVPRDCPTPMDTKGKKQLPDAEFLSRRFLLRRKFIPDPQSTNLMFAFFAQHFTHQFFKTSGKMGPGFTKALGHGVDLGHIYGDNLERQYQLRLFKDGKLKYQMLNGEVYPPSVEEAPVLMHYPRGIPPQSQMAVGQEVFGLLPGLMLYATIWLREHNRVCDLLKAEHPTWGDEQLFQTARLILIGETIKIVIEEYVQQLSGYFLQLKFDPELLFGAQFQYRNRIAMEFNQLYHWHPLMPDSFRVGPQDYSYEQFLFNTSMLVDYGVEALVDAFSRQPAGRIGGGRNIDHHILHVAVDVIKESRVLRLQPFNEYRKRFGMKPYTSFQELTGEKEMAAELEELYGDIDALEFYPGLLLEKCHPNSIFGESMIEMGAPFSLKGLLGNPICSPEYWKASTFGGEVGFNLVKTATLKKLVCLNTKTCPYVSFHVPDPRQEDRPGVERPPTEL

[2] = biological target: T2, Prostaglandin G/H synthase 2 (Homo sapiens, UniProt P35354); test: Inhibition of human recombinant COX2 using fluorometric substrate by fluorescent inhibitor screening assay
T2 sequence (P35354 whole entry): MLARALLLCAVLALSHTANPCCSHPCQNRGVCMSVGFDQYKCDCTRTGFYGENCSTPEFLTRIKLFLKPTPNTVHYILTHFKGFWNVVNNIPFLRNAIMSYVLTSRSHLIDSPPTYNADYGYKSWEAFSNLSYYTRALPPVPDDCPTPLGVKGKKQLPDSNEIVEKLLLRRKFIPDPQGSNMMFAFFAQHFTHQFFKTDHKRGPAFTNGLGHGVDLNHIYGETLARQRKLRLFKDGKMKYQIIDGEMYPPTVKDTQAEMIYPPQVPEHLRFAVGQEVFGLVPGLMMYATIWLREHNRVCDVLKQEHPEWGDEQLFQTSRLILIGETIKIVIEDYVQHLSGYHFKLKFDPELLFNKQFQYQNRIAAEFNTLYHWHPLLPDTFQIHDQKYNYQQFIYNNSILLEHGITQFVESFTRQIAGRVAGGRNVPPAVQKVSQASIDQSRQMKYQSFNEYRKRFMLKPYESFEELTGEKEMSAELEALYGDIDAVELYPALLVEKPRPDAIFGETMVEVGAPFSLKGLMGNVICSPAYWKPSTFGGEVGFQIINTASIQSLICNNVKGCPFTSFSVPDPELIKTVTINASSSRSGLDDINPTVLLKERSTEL
Procedure, shortened: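 Human recombinant COX-2 in 100 mM Tris-HCl pH 8.0 with heme and ADHP fluorometric substrate; inhibitor added at final […] (units as printed) from DMSO stocks; reaction started with arachidonic acid, 2 min at room temperature. Resorufin fluorescence read at ex 535/em 590 nm; % inhibition vs no-inhibitor activity; IC50 from concentration–inhibition curve, triplicate determinations.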

Row | SMILES | inhibition [1] | IC50 [2]
1 | CC1CN(c2ccc(S(C)(=O)=O)cc2)C(c2cccc(Br)c2)=N1 (racemic) | 11.1% | > 10 µM
2 | CS(=O)(=O)c1ccc(N2CCN=C2c2cccc(Cl)c2)cc1 | 1.4% | 8.1 µM
3 | COc1ccc(C2=NCCN2c2ccc(S(C)(=O)=O)cc2)cc1F | -1.6% | > 10 µM
4 | COc1ccc(C2=NCCN2c2ccc(S(N)(=O)=O)cc2)cc1F | -5.5% | 9.5 µM
5 | COc1ccc(C2=NCCN2c2ccc(S(N)(=O)=O)cc2)cc1Cl | 3% | 6.2 µM
6 | CS(=O)(=O)c1ccc(N2CCN=C2c2cccc(F)c2)cc1 | 0.7% | > 10 µM
7 | COc1cc(C2=NCCN2c2ccc(S(N)(=O)=O)cc2)ccc1F | – | > 10 µM
8 | CC1CN(c2ccc(S(N)(=O)=O)cc2)C(c2cccc(Br)c2)=N1 (racemic) | 20.2% | > 10 µM
9 | NS(=O)(=O)c1ccc(N2CCN=C2c2ccc(Cl)c(C(F)(F)F)c2)cc1 | 2.7% | 1.8 µM
10 | CC1CN(c2ccc(S(N)(=O)=O)cc2)C(c2ccc(Cl)cc2)=N1 (racemic) | 3.2% | > 10 µM
11 | CS(=O)(=O)c1ccc(N2CCN=C2c2ccc(F)cc2)cc1 | 12.6% | > 10 µM
12 | Cc1cccc(C2=NCCN2c2ccc(S(C)(=O)=O)cc2)c1 | 6% | > 10 µM
13 | CS(=O)(=O)c1ccc(N2CCN=C2c2cccc(Br)c2)cc1 | 12.6% | 6.8 µM
14 | NS(=O)(=O)c1ccc(N2CCN=C2c2ccc(F)cc2)cc1 | 11.4% | 6.9 µM
15 | NS(=O)(=O)c1ccc(N2CCN=C2c2cccc(F)c2)cc1 | -1.4% | 7.2 µM
16 | CC1CN(c2ccc(S(C)(=O)=O)cc2)C(c2ccc(F)cc2)=N1 (racemic) | 6.3% | > 10 µM
